Test results: ChEMBL document CHEMBL1153929, “Exploration and synthesis of curcumin analogues with improved structural stability both in vitro and in vivo as cytotoxic agents” (Bioorg Med Chem, 2009)

Assays:
[1] = Hydrolytic stability assessed as compound degradation at 2 mg in sodium dihydrogen phosphate buffered 0.3% sodium carboxymethylcellulose solution at pH 7.4 after 45 hrs by HPLC; type: physicochemical; details: read-out: Activity
In short: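 2 mg of sample was vortexed into 1 ml of 0.3% (w/v) CMCNa solution in phosphate buffer at pH 7.4 and kept in the dark at 37 °C. HPLC peak areas were recorded. Degradation = (area at 0 h − area at end time) / area at 0 h × 100%.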

[2] = AUC (0 to t) in healthy Sprague-Dawley rat at 500 mg/kg, po administered as single dose; type: ADME, organism-based; parameters: dose 500 mg/kg, route oral; details: plasma
In short: (§1)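 Four rats per group, dosed once by oral gavage at 500 mg/kg, suspended with the aid of 1% CMCNa. Blood (0.5 ml) was taken from the orbital venous plexus at 0.083, 0.25, 0.5, 1, 2, 4 and 8 h. Plasma (200 µl) was extracted with ethyl acetate/chloroform and assayed by isocratic HPLC on an ODS2 column. Parameters came from non-compartmental analysis.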

[3] = Metabolic stability in Sprague-Dawley rat plasma assessed as drug recovery at 0.2 ug/ml by RP-HPLC; type: ADME, cell-free; details: read-out: Stability
[4] = Apparent oral clearance in healthy Sprague-Dawley rat at 500 mg/kg, po administered as single dose; type: ADME, organism-based; parameters: dose 500 mg/kg, route oral; details: in vivo; in short: as §1
[5] = Metabolic stability in Sprague-Dawley rat plasma assessed as drug recovery at 3.2 ug/ml by RP-HPLC; type: ADME, cell-free; details: read-out: Stability
[6] = Mean residence time (0 to infinity) in healthy Sprague-Dawley rat at 500 mg/kg, po administered as single dose; type: ADME, organism-based; parameters: dose 500 mg/kg, route oral; details: in vivo; in short: as §1
[7] = Half life in healthy Sprague-Dawley rat at 500 mg/kg, po administered as single dose; type: ADME, organism-based; parameters: dose 500 mg/kg, route oral; details: in vivo; in short: as §1
[8] = Metabolic stability in Sprague-Dawley rat plasma assessed as drug recovery at 0.8 ug/ml by RP-HPLC; type: ADME, cell-free; details: read-out: Stability
[9] = Cytotoxicity against human LS 174T cells after 72 hrs by MTT assay; type: functional, cell-based; details: LS174T
In short: (§2)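 Cells were plated at 5000 per well in 1640 medium with 5% heat-inactivated calf serum and penicillin/streptomycin, at 37 °C and 5% CO2. After 24 h, compounds in DMSO were added at final 100, 33.3, 11.1 and 3.7 µg/ml for 72 h. MTT (5 mg/ml in 0.9% NaCl) was then added for 3 h, the formazan dissolved in DMSO, and absorbance read at 570 nm.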

[10] = Mean residence time (0 to t) in healthy Sprague-Dawley rat at 500 mg/kg, po administered as single dose; type: ADME, organism-based; parameters: dose 500 mg/kg, route oral; details: in vivo; in short: as §1
[11] = Cmax in healthy Sprague-Dawley rat at 500 mg/kg, po administered as single dose; type: ADME, organism-based; parameters: dose 500 mg/kg, route oral; details: in vivo; in short: as §1
CNE = test: Cytotoxicity against human CNE cells after 72 hrs by MTT assay; type: functional, cell-based; in short: as §2
[12] = AUC (0 to infinity) in healthy Sprague-Dawley rat at 500 mg/kg, po administered as single dose; type: ADME, organism-based; parameters: dose 500 mg/kg, route oral, time infinity; details: plasma; in short: as §1
[13] = Tmax in healthy Sprague-Dawley rat at 500 mg/kg, po administered as single dose; type: ADME, organism-based; parameters: dose 500 mg/kg, route oral; details: in vivo; in short: as §1
PC-3 = test: Cytotoxicity against human PC3 cells after 72 hrs by MTT assay; type: functional, cell-based; details: PC-3, 72 h; in short: as §2
BGC-823 = test: Cytotoxicity against human BGC823 cells after 72 hrs by MTT assay; type: functional, cell-based; details: BGC-823, 72 h; in short: as §2
[14] = Metabolic stability in Sprague-Dawley rat plasma assessed as drug recovery at 12.8 ug/ml by RP-HPLC; type: ADME, cell-free; details: read-out: Stability
HeLa = test: Cytotoxicity against human HeLa cells after 72 hrs by MTT assay; type: functional, cell-based; in short: as §2
[15] = Chemical stability assessed as compound degradation in 0.1 M phosphate buffer at pH 7.2 within 30 mins; type: physicochemical; details: read-out: Activity
[16] = Metabolic stability in Sprague-Dawley rat plasma assessed as drug recovery at 0.05 ug/ml by RP-HPLC; type: ADME, cell-free; details: read-out: Stability
[17] = Drug level in bile of patient with cancer at 3.6 g/day by HPLC; type: ADME, tissue-based; details: human, in vivo; read-out: Drug uptake
HL-60 (human) = test: Cytotoxicity against human HL60 cells after 72 hrs by MTT assay; details: HL-60, 72 h
[18] = Plasma concentration in healthy Sprague-Dawley rat at 500 mg/kg, po administered as single dose after 2 hrs; type: ADME, organism-based; parameters: dose 500 mg/kg, route oral; details: read-out: Drug uptake; in short: as §1
[19] = Chemical stability assessed as half life in pH 8 buffer containing 10% cyclodextrins; type: physicochemical
Blood [20] = test: Drug level in portal blood of patient with cancer at 3.6 g/day by HPLC; type: ADME, tissue-based; details: human, read-out: Drug uptake
Liver = test: Drug level in liver of patient with cancer at 3.6 g/day by HPLC; type: ADME, tissue-based; details: human, in vivo; read-out: Drug uptake
KB (human) = test: Cytotoxicity against human KB cells after 72 hrs by MTT assay
Blood [21] = test: Drug level in peripheral blood of patient with cancer at 3.6 g/day by HPLC; type: ADME, tissue-based; details: human, read-out: Drug uptake

Compound	degraded at 45 h [1] [%]	AUC(0-t) [2] [ng·h/mL]	remaining at 0.2 ug/ml [3] [%]	CL/F [4] [mL/min/kg]	remaining at 3.2 ug/ml [5] [%]	MRT inf [6] [h]	half-life [7] [min]	IC50 [9] [µM]	MRT last [10] [h]	Cmax [11] [ng/mL]	IC50 (CNE) [µM]	AUC(0-inf) [12] [ng·h/mL]	Tmax [13] [min]	IC50 (PC-3) [µM]	IC50 (BGC-823) [µM]	IC50 (HeLa) [µM]	further results
COc1cc(/C=C/C(=O)/C=C/c2ccc(O)c(OC)c2)ccc1O	0	2960	96.4	2090	97.6	8.48	358	3.7	2.96	822	6.8	4910	60	–	–	–	remaining at 0.8 ug/ml [8]: 98.3%
O=C(/C=C/c1ccccc1Br)/C=C/c1ccccc1Br	0	12100	96.5	650	97.1	4.16	175	4	2.49	4100	–	14900	15	15.4	16.1	34.2	remaining at 12.8 ug/ml [14]: 95.2%
COc1cc(/C=C/C(=O)CC(=O)/C=C/c2ccc(O)c(OC)c2)ccc1O [CURCUMIN]	> 64	275	98.2	–	98.7	22.7	145	6.4	3.44	91	32.8	672	30	15	16.7	17.5	degraded at 0.5 h [15]: 92%; remaining at 0.05 ug/ml [16]: 97.7%; concentration [17]: 1300 nM; IC50 (HL-60 (human)): 11.6 µM; concentration at 2 h [18]: 40 ng/mL; half-life [19]: 630 min; concentration (Blood [20]): 1300 nM; concentration (Liver): 1300 nM; IC50 (KB (human)): 35.9 µM; concentration (Blood [21]): 1300 nM
